Results as given in ChEMBL document CHEMBL4130346, “New quinoline-arylamidine hybrids: Synthesis, DNA/RNA binding and antitumor activity” (Eur J Med Chem, 2017).
Activity calls are given as the source filed them. The calls are words filed in the database; no cut-off is given here.

How the values were obtained:
[1] = Binding affinity to polyA-polyU (unknown origin) assessed as change in melting temperature at 0.1 compound to ds-polynucleotide ratio by spectrophotometric method
Method in brief: (§1)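 Thermal melting of ct-DNA (sonicated, filtered) or polyA-polyU in Na cacodylate buffer, I = 0.05 mol dm-3, pH 7.0, at given r = [compound]/[polynucleotide]; polynucleotide as phosphate concentration. Tm from maximum of first derivative, checked by tangent method. ΔTm = Tm(complex) − Tm(free nucleic acid), average of at least two measurements, error ±0.5 °C.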

Calf thymus DNA [2] = assay: Binding affinity to calf thymus DNA assessed as change in melting temperature at 0.3 compound to ds-polynucleotide ratio by spectrophotometric method; assay type: nucleic-acid assay; details: Bos taurus; method in brief: as §1
[3] = Binding affinity to polyA-polyU (unknown origin) assessed as change in melting temperature at 0.3 compound to ds-polynucleotide ratio by spectrophotometric method; method in brief: as §1
HeLa = assay: Growth inhibition of human HeLa cells after 72 hrs by MTT assay; assay type: functional
Method in brief: (§2)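 Adherent cells (2x10^4 cells/cm3) attached overnight, then were exposed to compound for 72 h. Medium was replaced with 5 mg/cm3 MTT, formazan was dissolved in DMSO and absorbance read at 595 nm. Percent growth was taken relative to untreated control minus background. GI50 came from a variable-slope log-inhibitor fit, as mean ± SD of three independent experiments in triplicate.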

Caco-2 = assay: Growth inhibition of human Caco2 cells after 72 hrs by MTT assay; assay type: functional; details: Caco-2, 72 h; method in brief: as §2
Calf thymus DNA [4] = assay: Binding affinity to calf thymus DNA assessed as change in melting temperature at 0.1 compound to ds-polynucleotide ratio by spectrophotometric method; assay type: nucleic-acid assay; details: Bos taurus; method in brief: as §1
K562 = assay: Growth inhibition of human K562 cells after 72 hrs by MTT assay; assay type: functional; details: K562, 72 h
Method in brief: (§3)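 Leukemia cells (1x10^5 cells/cm3) were exposed to compound for 72 h, then MTT (5 mg/cm3) was added for 4 h. Formazan was dissolved with 10% SDS in 0.01 mol dm-3 HCl and absorbance read at 595 nm. Percent growth was taken versus untreated control minus background. GI50 came from a variable-slope fit, as mean ± SD of three independent experiments in triplicate.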

Raji = assay: Growth inhibition of human Raji cells after 72 hrs by MTT assay; assay type: functional; method in brief: as §3
[5] = Solubility of the compound in water; assay type: physicochemical
[6] = Growth inhibition of MDCK1 cells after 72 hrs by MTT assay; parameters: species or system Canis lupus familiaris; details: dog; method in brief: as §2
[7] = Binding affinity to polyA-polyU (unknown origin) assessed as change in melting temperature at 0.5 compound to ds-polynucleotide ratio by spectrophotometric method; method in brief: as §1
[8] = Chemical stability in aqueous solution after several weeks; assay type: physicochemical; details: buffer
Method in brief: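 Aqueous compound solutions were monitored for several weeks by UV-Vis absorbance at 220-900 nm. Linearity with concentration was checked up to 3.5 × 10^-5 mol dm-3, and spectra were recorded at 25–90 °C with reproducibility checked on cooling to 25 °C.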

Calf thymus DNA [9] = assay: Binding affinity to calf thymus DNA assessed as change in melting temperature at 0.5 compound to ds-polynucleotide ratio by spectrophotometric method; assay type: nucleic-acid assay; details: Bos taurus; method in brief: as §1
Calf thymus DNA [10] = assay: Binding affinity to calf thymus DNA by UV-vis spectrophotometric method; assay type: nucleic-acid assay; details: Bos taurus
Method in brief: (§4)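 UV-Vis titration at room temperature in Na cacodylate buffer (I = 0.05 mol dm-3, pH 7.0). Portions of ct-DNA or polyA-polyU were added to a fixed compound concentration until saturation, with dilution correction. Polynucleotide was measured as phosphate. Ks and n were obtained by Scatchard analysis, together with the hypochromic change at the absorption maximum.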

Calf thymus DNA [11] = assay: Binding affinity to calf thymus DNA assessed as hypochromic effect by UV-vis spectrophotometric method; assay type: nucleic-acid assay; details: Bos taurus; method in brief: as §4
Calf thymus DNA [12] = assay: Binding affinity to calf thymus DNA minor groove at 0.1, 0.3, 0.5, 0.7 compound to ds-polynucleotide ratio by CD-spectrophotometric method; assay type: nucleic-acid assay; details: Bos taurus
Method in brief: (§5)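 Induced CD spectra were recorded in 1 cm quartz cuvettes in Na cacodylate buffer (I = 0.05 mol dm-3, pH 7.0) with ct-DNA or polyA-polyU. Compound was added at r = [compound]/[polynucleotide] = 0.1, 0.3, 0.5 and 0.7. The CD signal was followed as a function of r.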

[13] = Binding affinity to polyA-polyU (unknown origin) by UV-vis spectrophotometric method; method in brief: as §4
[14] = Binding affinity to polyA-polyU (unknown origin) assessed as hypochromic effect by UV-vis spectrophotometric method; method in brief: as §4
[15] = Induction of polyA-polyU (unknown origin) intercalation at 0.1, 0.3, 0.5, 0.7 compound to ds-polynucleotide ratio by CD-spectrophotometric method; method in brief: as §5
Calf thymus DNA [16] = assay: Disruption of calf thymus DNA helix at 0.1, 0.3, 0.5, 0.7 compound to ds-polynucleotide ratio by CD-spectrophotometric method; assay type: nucleic-acid assay; details: Bos taurus; method in brief: as §5

Row | ΔTm [1] [°C] | ΔTm (Calf thymus DNA [2]) [°C] | ΔTm [3] [°C] | GI50 (HeLa) [µM] | GI50 (Caco-2) [µM] | ΔTm (Calf thymus DNA [4]) [°C] | GI50 (K562) [µM] | GI50 (Raji) [µM] | solubility [5] [µM] | ΔTm [7] [°C] | Stability [8] | ΔTm (Calf thymus DNA [9]) [°C] | log Ks (Calf thymus DNA [10]) | Activity (Calf thymus DNA [11]) [%] | Activity (Calf thymus DNA [12]) | log Ks [13] | Activity [14] | Activity [15] | Activity (Calf thymus DNA [16]) | SMILES | GI50 at 72 h [6] [µM]
1 | 1.18 | 2.67 | 2.18 | 57.7 | 64 | 2.65 | 48.7 | 40.8 | 1000 | 1.49 | Stable | 2.73 | – | – | – | – | – | – | – | Cl.Cl.Clc1ccc2c(Oc3ccc(C4=NCCN4)cc3)ccnc2c1 | 56.6
2 | 0.36 | 2.28 | -0.36 | 56.6 | 47.7 | 2.01 | 82.9 | 51.8 | 1000 | – | Stable | 2.28 | – | – | – | – | – | – | – | CC(C)NC(=N)c1ccc(Oc2ccnc3cc(Cl)ccc23)cc1.Cl.Cl.Cl | 57.7
3 | 0 | 2.17 | -0.16 | 59.1 | 57.6 | 1.76 | 62.5 | 53 | 1000 | -0.26 | Stable | 2.07 | – | – | – | – | – | – | – | Cl.Cl.N=C(N)c1ccc(Oc2ccnc3cc(Cl)ccc23)cc1 | 52.8
4 | – | – | – | 74 | 68.6 | – | 49.5 | 58.9 | 1000 | – | Stable | – | – | – | – | – | – | – | – | Cl.Cl.Cl.N=C(N)c1ccc(OCCNc2ccnc3cc(Cl)ccc23)cc1 | 74.4
5 | 1.62 | 1.86 | 1.22 | 57 | 53.3 | 2.08 | 62 | 50.8 | 1000 | 1.32 | Stable | 1.96 | – | – | – | – | – | – | – | Cl.Cl.Clc1ccc2c(Oc3ccc(C4=NCCCN4)cc3)ccnc2c1 | 37.5
6 | 1.64 | 1.41 | 0.78 | 57 | 43.2 | 1.07 | 59.7 | 46.7 | 1000 | 0.25 | Stable | 2.08 | 5.88 | 60.2 | Active | 6.05 | 17.9% | Active | – | CC(C)CNC(=N)c1ccc2nc(-c3ccc(Oc4ccnc5cc(Cl)ccc45)cc3)[nH]c2c1.Cl.Cl.Cl | 53.5
7 | – | – | – | > 100 | 92.6 | – | 77.3 | 86.2 | 1000 | – | Stable | – | – | – | – | – | – | – | – | CC(C)CNC(=N)c1ccc(OCCNc2ccnc3cc(Cl)ccc23)cc1.Cl.Cl.Cl | > 100
8 | – | – | – | > 100 | > 100 | – | > 100 | > 100 | 1000 | – | Stable | – | – | – | – | – | – | – | – | CC(C)NC(=N)c1ccc(OCCNc2ccnc3cc(Cl)ccc23)cc1.Cl.Cl.Cl | > 100

Continued, compound first:

Row | SMILES | ΔTm [1] [°C] | ΔTm (Calf thymus DNA [2]) [°C] | ΔTm [3] [°C] | GI50 (HeLa) [µM] | GI50 (Caco-2) [µM] | ΔTm (Calf thymus DNA [4]) [°C] | GI50 (K562) [µM] | GI50 (Raji) [µM] | solubility [5] [µM] | ΔTm [7] [°C] | Stability [8] | ΔTm (Calf thymus DNA [9]) [°C] | log Ks (Calf thymus DNA [10]) | Activity (Calf thymus DNA [11]) [%] | Activity (Calf thymus DNA [12]) | log Ks [13] | Activity [14] | Activity [15] | Activity (Calf thymus DNA [16]) | GI50 at 72 h [6] [µM]
9 | Cl.Cl.Clc1ccc2c(NCCOc3ccc(C4=NCCCN4)cc3)ccnc2c1 | – | – | – | > 100 | > 100 | – | > 100 | > 100 | 1000 | – | Stable | – | – | – | – | – | – | – | – | > 100
10 | Cl.Cl.Clc1ccc2c(NCCOc3ccc(C4=NCCN4)cc3)ccnc2c1 | – | – | – | 60.8 | 50.7 | – | 51.9 | 51.5 | 1000 | – | Stable | – | – | – | – | – | – | – | – | 78.4
11 | Cl.Cl.Clc1ccc2c(Oc3ccc(-c4nc5ccc(C6=NCCCN6)cc5[nH]4)cc3)ccnc2c1 | 2.84 | 3.31 | 1.98 | 64.4 | 34.5 | 3.3 | 21.6 | 50.5 | 1000 | 1.82 | Stable | 3.89 | 6.96 | 25.5 | Active | 7.29 | 15.5% | Active | – | 67.1
12 | Cl.Cl.Clc1ccc2c(Oc3ccc(-c4nc5ccc(C6=NCCN6)cc5[nH]4)cc3)ccnc2c1 | -0.16 | 3.2 | 0.78 | > 100 | 36.8 | 1.6 | 27.6 | 40.6 | 1000 | 1.12 | Stable | 4.08 | 5.76 | 68.5 | Active | – | 69.7% | Active | – | 77.1
13 | Cl.Cl.Cl.Clc1ccc2c(NCCOc3ccc(-c4nc5ccc(C6=NCCCN6)cc5[nH]4)cc3)ccnc2c1 | – | 9.76 | – | > 100 | > 100 | 6.33 | 13.3 | 19 | 1000 | – | Stable | 10.8 | 6.52 | 31 | Active | inactive | inactive | – | Active | 100
14 | Cl.Cl.N=C(NC1CCCC1)c1ccc2nc(-c3ccc(Oc4ccnc5cc(Cl)ccc45)cc3)[nH]c2c1 | 0.18 | 2.91 | 4.06 | 61.9 | 47.4 | 1.41 | 54.6 | 41.5 | 1000 | 6.82 | Stable | 3.07 | 6.23 | 36.7 | Active | 6.31 | 22.8% | Active | – | 55.5
15 | Cl.Cl.Cl.N=C(N)c1ccc2nc(-c3ccc(OCCNc4ccnc5cc(Cl)ccc45)cc3)[nH]c2c1 | – | 8.4 | – | > 100 | > 100 | 4.84 | 34.7 | 29.3 | 1000 | – | Stable | 8.4 | 6.72 | 17.7 | Active | inactive | inactive | – | Active | 71.6
16 | CC(C)NC(=N)c1ccc2nc(-c3ccc(OCCNc4ccnc5cc(Cl)ccc45)cc3)[nH]c2c1.Cl.Cl.Cl | – | 9.05 | – | > 100 | > 100 | 5.83 | 17.2 | 19.6 | 1000 | – | Stable | 9.83 | 6.63 | 23.7 | Active | inactive | inactive | – | Active | > 100
17 | Cl.Cl.N=C(NC1CCCC1)c1ccc(OCCNc2ccnc3cc(Cl)ccc23)cc1 | – | – | – | > 100 | 84.5 | – | 76.9 | 96.9 | 1000 | – | Stable | – | – | – | – | – | – | – | – | > 100
